ChEMBL document CHEMBL3272018, “Synthesis of aziridinylallylaminophosphine oxides and sulfides as potential adjuvant cancer chemotherapeutic agents” (J Med Chem, 1976)
Active and inactive are the calls of the source. The rule behind the calls is not given here.

Assays:
[1] = tested on: W256; assay: Antitumor activity against rat Walker 256 cells intramuscularly allografted in rat assessed as survival rate at 0.5 mg/kg, qd administered for 5 days; type: functional, organism-based; parameters: dose 0.5 mg/kg
Summary of the method: (§1)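 Rats bearing Walker 256 carcinoma as a solid tumor; lines 1-8 use a cytoxan-resistant Walker 256 subline. Dosed once daily for 5 days. Treated (T) and untreated control (C) groups are compared, and the response is given as T/C percentage, reflecting increase in survival time. Host weight change is the average weight change of the test group minus that of the controls, in grams.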

[2] = species: Rattus norvegicus; assay: Toxicity in Wistar-Furth rat assessed as decrease in secondary spermatocytes measured for 24 hrs; type: organism-based; conditions: in vivo
Summary of the method: (§2)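 Wistar-Furth rats were injected daily for 5 days at the antifertility-study doses of 1 or 5 mg/kg, depending on agent. Testes or ovaries were taken at sacrifice after 1, 3 or 24 h. Cryostat frozen sections were fixed in 95% alcohol for 10 min and stained with acridine orange (DNA green, RNA red). Results were compared with untreated controls.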

[3] = tested on: W256; assay: Antitumor activity against cytoxan-resistant rat Walker 256 cells intramuscularly allografted in rat assessed as tumor growth inhibition at 1 mg/kg, qd administered for 5 days relative to control; type: functional; conditions: W256, im, 120 h, route intramuscular, read-out: TGI
Summary of the method: (§3)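 Dosed once daily for 5 days. Response is tumor progression in treated (T) versus untreated control (C) animals, expressed as T/C percentage. Host weight change is reported as the average net weight change of the test group minus that of the controls, in grams.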

[4] = tested on: W256; assay: Antitumor activity against cytoxan-resistant rat Walker 256 cells intramuscularly allografted in rat assessed as survival rate at 0.12 mg/kg, qd administered for 5 days; type: functional, organism-based; parameters: dose 0.12 mg/kg; summary of the method: as §1
[5] = tested on: W256; assay: Antitumor activity against cytoxan-resistant rat Walker 256 cells intramuscularly allografted in rat assessed as survival rate at 1 mg/kg, qd administered for 5 days; type: functional, organism-based; parameters: dose 1 mg/kg; summary of the method: as §1
[6] = species: Rattus norvegicus; assay: Toxicity in Wistar-Furth rat assessed as effect on ovary measured for 24 hrs; type: organism-based, Female gonad; conditions: in vivo; summary of the method: as §2
[7] = tested on: W256; assay: Antitumor activity against rat Walker 256 cells intramuscularly allografted in rat assessed as tumor growth inhibition; type: functional; conditions: W256, im; summary of the method: as §3
[8] = tested on: W256; assay: Antitumor activity against rat Walker 256 cells intramuscularly allografted in rat assessed as tumor growth inhibition at 0.125 mg/kg, qd administered for 5 days relative to control; type: functional; conditions: W256, im, 120 h, route intramuscular, read-out: TGI; summary of the method: as §3
[9] = tested on: W256; assay: Antitumor activity against rat Walker 256 cells intramuscularly allografted in rat assessed as tumor growth inhibition at 0.062 mg/kg, qd administered for 5 days relative to control; type: functional; conditions: W256, im, 120 h, route intramuscular, read-out: TGI; summary of the method: as §3
[10] = tested on: W256; assay: Antitumor activity against cytoxan-resistant rat Walker 256 cells intramuscularly allografted in rat assessed as survival rate at 0.25 mg/kg, qd administered for 5 days; type: functional, organism-based; parameters: dose 0.25 mg/kg; summary of the method: as §1
[11] = Therapeutic index, ratio of LD50 for rat allografted with rat Walker 256 cells to ED10 for antitumor activity against rat Walker 256 cells intramuscularly allografted in rat; type: cell-based; conditions: read-out: TI
Summary of the method: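 Therapeutic index is LD50/ED10 in the Walker 256 solid tumour system. ED10 is the dose giving a 10% tumour weight reduction, with values extrapolated from dose-response data.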

[12] = tested on: Rattus norvegicus; assay: Toxicity in rat allografted with rat Walker 256 cells intramuscularly assessed as change in body weight at 0.125 mg/kg, qd administered for 5 days; type: organism-based; parameters: dose 0.125 mg/kg, route intramuscular; conditions: in vivo, im, 120 h
Summary of the method: (§4)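 Walker 256 carcinoma solid-tumour system in rats (parent line, or the line resistant to cytoxan). Dosing was one injection per day for 5 days. Toxicity was taken as the average net body-weight change of the treated group minus the average net weight change of the untreated tumour-bearing controls, in grams.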

[13] = Therapeutic index, ratio of LD50 for rat allografted with cytoxan-resistant rat Walker 256 cells to ED10 for antitumor activity against rat Walker 256 cells allografted in rat; conditions: read-out: TI
Summary of the method: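 Therapeutic index is LD50/ED10 in cytoxan-resistant Walker 256 solid tumour in rats. ED10 is the dose giving a 10% reduction, extrapolated from dose-response data.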

[14] = Toxicity in rat allografted with rat Walker 256 cells intramuscularly; type: organism-based
[15] = tested on: Rattus norvegicus; assay: Toxicity in rat allografted with rat Walker 256 cells intramuscularly assessed as change in body weight at 0.25 mg/kg, qd administered for 5 days; type: organism-based; parameters: dose 0.25 mg/kg, route intramuscular; conditions: in vivo, im, 120 h; summary of the method: as §4
[16] = tested on: W256; assay: Antitumor activity against rat Walker 256 cells intramuscularly allografted in rat assessed as tumor growth inhibition at 1 mg/kg, qd administered for 5 days relative to control; type: functional; conditions: W256, im, 120 h, route intramuscular, read-out: TGI; summary of the method: as §3
[17] = tested on: W256; assay: Antitumor activity against rat Walker 256 cells intramuscularly allografted in rat assessed as survival rate at 0.062 mg/kg, qd administered for 5 days; type: functional, organism-based; parameters: dose 0.062 mg/kg; summary of the method: as §1
[18] = tested on: W256; assay: Antitumor activity against rat Walker 256 cells intramuscularly allografted in rat assessed as survival rate at 0.125 mg/kg, qd administered for 5 days; type: functional, organism-based; parameters: dose 0.125 mg/kg; summary of the method: as §1
[19] = tested on: Musca domestica; assay: Toxicity in male house fly assessed as lowest dose required to cause complete sterility administered in food; type: organism-based; conditions: in vivo, po
[20] = tested on: Rattus norvegicus; assay: Toxicity in rat allografted with rat Walker 256 cells intramuscularly assessed as change in body weight at 0.5 mg/kg, qd administered for 5 days; type: organism-based; parameters: dose 0.5 mg/kg, route intramuscular; conditions: in vivo, im, 120 h; summary of the method: as §4
[21] = tested on: Rattus norvegicus; assay: Toxicity in rat allografted with cytoxan-resistant rat Walker 256 cells intramuscularly assessed as change in body weight at 0.5 mg/kg, qd administered for 5 days; type: organism-based; parameters: dose 0.5 mg/kg, route intramuscular; conditions: in vivo, im, 120 h; summary of the method: as §4

## C=CCN(CC=C)P(=O)(N1CC1)N1CC1
[1]
  Activity: Active
[2]
  Activity: Toxic
[3]
  inhibition in vivo at 1 mg/kg: 40%
[4]
  Activity: Active
[5]
  Activity: Active
[6]
  Activity: Non-toxic
[7]
  ED10: 0.5 mg/kg
[8]
  inhibition in vivo at 0.125 mg/kg: 1%
[9]
  inhibition in vivo at 0.062 mg/kg: 7%
[10]
  Activity: Active
[11]
  selectivity ratio: 10
[12]
  Activity: -1 g
[13]
  selectivity ratio: 2.5
[14]
  LD50: 5 mg/kg
[15]
  Activity: -12 g
[16]
  inhibition in vivo at 1 mg/kg: 0%
[17]
  Activity: Active
[18]
  Activity: Active
[19]
  Activity: 0.1%
[20]
  Activity: -6 g
[21]
  Activity: -13 g
